MEKK2mut PB1 HTS – signal of MEK5 binding to mutant human MEKK2 PB1 domain; hit rate 0.35% among 290,000; bead flow cytometry, Alexa488-MEK5 binding to MEKK2 mutant; percent response, % at 10 µM; in the data active = percent response above about 24%, passing the limit was not always enough
MEKK2wt PB1 HTS – raises or lowers MEK5 binding to wildtype human MEKK2 PB1 domain; bead flow cytometry, Alexa488-MEK5 binding to MEKK2 WT; actives lie on both sides; binding response (% of control), % at 10 µM; hit rate 1.1% among 290,000; in the data active = binding response below about 67% or above about 130%
MEKK3 PB1 HTS – raises or lowers MEK5 binding to the human MEKK3 PB1 domain; Q99759; bead-based flow cytometry, Alexa488-MEK5 binding to MEKK3; actives lie on both sides; 0 = blocked by unlabeled MEK5, 100 = vehicle; binding response (% of control), % at 10 µM; hit rate 1.4% among 290,000; AID 1529;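 active = binding response more than 3 SD above or below the average of its plate-row segment, actives on both sides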;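 also: Alexa488 bead fluorescence after subtracting the streptavidin-only scavenger bead signal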
Target sequence (Q99759 whole entry, looked up, the tested form may be a part): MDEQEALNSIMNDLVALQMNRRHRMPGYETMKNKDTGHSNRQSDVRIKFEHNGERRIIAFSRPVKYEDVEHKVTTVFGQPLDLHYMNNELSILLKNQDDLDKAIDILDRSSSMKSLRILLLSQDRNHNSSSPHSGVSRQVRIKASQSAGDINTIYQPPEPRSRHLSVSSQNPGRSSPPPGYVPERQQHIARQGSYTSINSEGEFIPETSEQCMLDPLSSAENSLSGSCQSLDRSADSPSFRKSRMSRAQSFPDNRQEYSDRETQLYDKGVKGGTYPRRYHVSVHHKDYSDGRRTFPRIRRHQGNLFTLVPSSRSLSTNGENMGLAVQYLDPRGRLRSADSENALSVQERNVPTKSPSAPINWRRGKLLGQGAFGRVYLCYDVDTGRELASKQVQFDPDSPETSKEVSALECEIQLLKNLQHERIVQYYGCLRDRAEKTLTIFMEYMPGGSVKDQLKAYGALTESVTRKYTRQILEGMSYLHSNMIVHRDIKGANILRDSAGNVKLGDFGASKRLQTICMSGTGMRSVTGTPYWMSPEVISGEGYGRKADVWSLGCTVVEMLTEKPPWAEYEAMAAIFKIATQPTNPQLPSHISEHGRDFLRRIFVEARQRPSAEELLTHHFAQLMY
Hep lipid drop – modulators of hepatic lipid droplet formation | AML12 mouse hepatocytes, oleate lipid droplets, BODIPY imaging | inhibition, % at 6.5 µM | hit rate 0.4% among 240,000 | AID 1656;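 active = lipid droplet intensity inhibited by at least 50%, with more than 500 cells counted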
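Material – mouse AML12 hepatocyte cell line, fixed after treatment · Compound dosing – one dose, 6.5 µM compound · Times – compound with oleate, overnight · Measured by – Image-based BODIPY and DAPI two-channel analysis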
MEKK2wt confirm – raises or lowers MEK5 binding to wildtype human MEKK2, retest; binding response (% of control), % at 10 µM; shares compounds with MEKK3 PB1 HTS; AID 1892; hit rate 2.4% among 5,900; bead flow cytometry, Alexa488-MEK5 binding to MEKK2 WT; actives lie on both sides; in the data active = binding response below about 16% or above about 210%; inactive = in between
MEKK2mut-MEK5 – signal of MEK5 binding to mutant human MEKK2, retest. shares compounds with MEKK3 PB1 HTS. bead flow cytometry, Alexa488-MEK5 binding to MEKK2 mutant. percent response, % at 10 µM. hit rate 2% among 5,900. AID 1893; in the data active = percent response mostly above about 71%, no sharp cut-off; inactive = mostly below about 38%;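 also: higher means compound restores mutant binding toward wildtype level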
MEKK3-MEK5 inh – MEKK3-MEK5 PB1 inhibition, single concentration confirmation; shares compounds with MEKK3 PB1 HTS; bead flow cytometry, Alexa488-MEK5 binding to MEKK3; hits give low values; binding response (% of control), % at 10 µM; hit rate 1.8% among 5,900;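 active = binding response below 72% of control, or above a set upper limit, though filed actives all read lower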;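 also: 100% = DMSO only wells and 0% = binding blocked by excess unlabeled MEK5; lower values mean stronger disruption of MEK5 binding to MEKK3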
The depositor's hits bear a star; / = no result shown; [ ] = remark or other dose. Compounds with a hit are over-represented: about 2.6% of the library has one in this group of screens.

SMILES	MEKK2mut PB1 HTS	MEKK2wt PB1 HTS	MEKK3 PB1 HTS	Hep lipid drop	MEKK2wt confirm	MEKK2mut-MEK5	MEKK3-MEK5 inh
COc1ccc(Cl)cc1N(CC(=O)N1CCN(Cc2ccccc2)CC1)S(C)(=O)=O	5	112	125*	/	106	0	102
Cn1c(=O)c2c(ncn2CC(O)CNc2cccc(Cl)c2)n(C)c1=O (configuration not stated)	-7	91	102	-39	/	/	/
O=C(O)CCNC(=O)/C(=C\C=C\c1ccccc1)NC(=O)c1ccccc1	35	125	134*	0	98	-8	99
Cc1ccc(C(C)C)c(OCCNCc2ccccc2)c1	6	134*	109	-8	128	13	105
CCOc1ccc2nc(N(CCN(C)C)C(=O)c3ccc4c(c3)CCCC4)sc2c1	25*	152*	107	-10	147	23	103
Cc1ccc2c(CC(=O)OCc3nc(N)nc(Nc4ccccc4C)n3)coc2c1	4	101	117	/	/	/	/
CN(C)CCNc1ncnc2c1sc1nc(-c3ccccc3)c3c(c12)CCCC3	61*	201*	102	10	209*	66	105
Cc1ccccc1S(=O)(=O)Cc1ccc(C(=O)NC2CC2)o1	2	100	103	-7	/	/	/
NC(=O)c1nn(-c2ccccc2)nc1NC(=O)Cn1nnc(-c2ccccc2)n1	-1	104	132*	8	92	-5	99
Cc1cccc(NC(=O)COC(=O)c2ccccc2SCC(=O)N2CCCC2)c1	5	109	102	3	/	/	/
O=C(Nc1ccccc1C(=O)Nc1ccccn1)c1cc(F)c(F)cc1Cl	4	100	98	-21	/	/	/
CC(C)CCNC(=O)COc1ccc2c(c1)C(=O)CC(C)(C)O2	-3	98	99	-3	/	/	/
COc1ccc(C(=O)C[n+]2cc(Br)cc3ccccc32)cc1[N+](=O)[O-]	10	99	100	10	/	/	/
CN(C)CCCN(C(=O)c1ccc(S(=O)(=O)N(C)C2CCCCC2)cc1)c1nc2ccc(Br)cc2s1	32*	195*	103	-6	174	29	74
O=C(COc1ccccc1)NCC1(N2CCCCC2)CCCCC1	31	147*	103	5	115	-2	101
C=CCNC(=O)C1CCN(S(=O)(=O)c2cccs2)CC1	3	104	99	7	/	/	/
CCCCN(C)C(=O)C1CCN(Cc2cccc(OCc3ccccc3)c2)CC1	15	107	104	-5	/	/	/
Cc1cccc(OCCCC(=O)NCCc2ccccc2)c1	0	108	137*	5	105	4	104
O=C(Cc1cccs1)Nc1nc2c(s1)CCCC2	-19	64	51*[inhibitor]	-2	100	-2	96
COc1ccc(CNS(=O)(=O)c2ccc(S(=O)(=O)NC3CC3)cc2)cc1	-5	94	100	40	/	/	/
O=C(Nc1cccs1)NC1CCCC1	4	99	100	-36	/	/	/
CCCCNC(=S)NNC(=O)c1ccoc1C	4	108	105	/	/	/	/
Cc1ccc(NC(=O)CN(C)C(=O)CN2C(=O)NC(C)(c3ccccc3)C2=O)cc1 (configuration not stated)	-5	91	79*[inhibitor]	/	101	3	101
Cc1oc(-c2cccc(Cl)c2)nc1CN1CCC(C(=O)NC2CC2)CC1	1	99	102	-4	/	/	/
O=C(CSc1ccc(-c2cccs2)nn1)NCCc1ccccc1	4	105	110	-4	/	/	/
SMILES	MEKK2mut PB1 HTS	MEKK2wt PB1 HTS	MEKK3 PB1 HTS	Hep lipid drop	MEKK2wt confirm	MEKK2mut-MEK5	MEKK3-MEK5 inh
COc1ccccc1-n1c(SCC(=O)c2ccc(O)cc2O)nc2cc([N+](=O)[O-])ccc21	-2	88	93	-12	/	/	/
Cc1cc(C)n2nc(Nc3ccccc3)cc2n1	-7	80	81*[inhibitor]	/	94	-2	100
CC(C)[C@H](NC(=O)NCc1cccs1)C(=O)O	-46	2.0*[inhibitor]	2.0*[inhibitor]	/	102	8	108
Cc1cc(NC(=O)CN2C(=O)NC3(CCCCC3)C2=O)no1	-1	104	135*	-23	101	0	104
COc1cc(CCC(=O)Nc2cccc(S(=O)(=O)N(C)C)c2)cc(OC)c1OC	2	107	107	-15	/	/	/
Cc1ccnc(NC(=O)CCC(=O)N(CC(=O)NC(C)(C)C)c2ccc(F)c(Cl)c2)c1	-8	94	99	-13	/	/	/
CC(C)c1ccc(NC(=O)COc2nnc(-c3cccs3)c(-c3cccs3)n2)cc1	7	112	143*	6	92	1	94
CCC(C)NC(=O)C(=O)NCc1ccncc1 (configuration not stated)	-6	86	81*[inhibitor]	/	82	-15	93
CCCCOc1ccc(CC(=O)NCC(=O)O)cc1	-2	92	57*[inhibitor]	2	99	3	105
O=C(O)C1C2C=CC(C2)C1C(=O)Nc1ccc(Cl)c(Cl)c1 (configuration not stated)	26*	104	103	-2	96	-1	98
CC(C)c1ccc(NC(=O)C2CC(=O)N=C(N)S2)cc1 (configuration not stated)	1	99	103	4	/	/	/
Cc1ccc(NCC(=O)Nc2c(C)n(C)n(-c3ccccc3)c2=O)cc1S(=O)(=O)N(C)C	1	98	100	1	/	/	/
CC1CN(c2nc3ccccc3nc2C(C#N)C(=O)NC2CCCCC2)CC(C)O1 (configuration not stated)	-49	22*	15*[inhibitor]	/	106	10	103
COC(=O)CCC(=O)OC1(C)C(=O)C=C2C=C(C3CC3)N(C(CO)CO)C=C2C1=O (configuration not stated)	3	151*	124	13	104	2	101
COc1ccc([C@H]2[C@H]3C=CC[C@@H](C)[C@@H]3C(=O)N2Cc2ccccc2)cc1Cl	3	93	105	-7	/	/	/
Cc1ccc2[nH]c(C(=O)NCCN3CCCC3)cc2c1	9	137*	109	12	110	-6	98
Cc1[nH]nc(SCC(=O)Nc2ccc(C#N)cc2)c1[N+](=O)[O-]	1	107	133*	-1	101	4	103
COc1ccc(/C=N/Nc2ccc(C(F)(F)F)cc2[N+](=O)[O-])cc1O	0	102	131*	14	103	4	99
Nc1nc(Nc2ccccc2)nc(NCc2ccco2)c1[N+](=O)[O-]	-2	99	105	1	/	/	/
O=C(Nc1cccc(F)c1)/C(=C\c1ccco1)NC(=O)c1ccco1	1	104	106	14	/	/	/

From PubChem
